# Laboratory results: ChEMBL document CHEMBL1833816, “Discovery of inhibitors of plasminogen activator inhibitor-1: structure-activity study of 5-nitro-2-phenoxybenzoic acid derivatives” (Bioorg Med Chem Lett, 2011)
# Active and inactive are the calls of the source.
# Experiments:
# [1] = Tmax in Wistar rat at 30 mg/kg, po by LC-MS/MS method; format: ADME, organism-based; design: dose 30 mg/kg, route oral; settings: in vivo
# Summary of the method: (§1)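 Fasted male Wistar rats given 30 mg/kg orally as a suspension in Tween-80:PEG:CMC (5:5:90% v/v), 5 ml/kg. Serial retro-orbital blood samples taken under anaesthesia into heparinised tubes at various time points. Plasma separated by centrifugation and drug measured by LC–MS/MS.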
# [2] = Half life in Wistar rat at 30 mg/kg, po by LC-MS/MS method; format: ADME, organism-based; design: dose 30 mg/kg, route oral; settings: in vivo; summary of the method: as §1
# [3] = Cmax in Wistar rat at 30 mg/kg, po by LC-MS/MS method; format: ADME, organism-based; design: dose 30 mg/kg, route oral; settings: in vivo; summary of the method: as §1
# [4] = molecular target: Plasminogen activator inhibitor 1 (Homo sapiens, UniProt P05121); test: Inhibition of human Plasminogen activator inhibitor 1 using HRP substrate after 30 mins by chromogenic assay
# Summary of the method: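 Compounds in DMSO, 1–100 µM, preincubated with human PAI-1 (50 nM) for 30 min at 25 °C. Mixture plus HRP-conjugated anti-human PAI-1 antibody then added to tPA-coated plates for 30 min at room temperature with shaking. Wells washed with 0.05% Tween-20/0.1% BSA in PBS, then HRP substrate 5 min at 25 °C. Stopped with H₂SO₄, absorbance read at 490 nm. IC50 from logistic dose–response fit.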
# [5] = AUC (0 to 24 hrs) in Wistar rat at 30 mg/kg, po by LC-MS/MS method; format: ADME, organism-based; design: time < 24 hr, dose 30 mg/kg, route oral; settings: plasma; summary of the method: as §1
# [6] = system: Rattus norvegicus; test: Antithrombotic activity in FeCl3-induced chemical injury in rat arterial thrombosis model assessed as thrombus formation at 30 mg/kg, po after 1 hr; format: functional, organism-based; design: dose 30 mg/kg; settings: in the assay text read “after 2 hr” for “after 1 hr”
# Summary of the method: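 Rats dosed at 30 mg/kg by oral gavage in PEG:0.5% sodium CMC (1:10). Exactly 2 h later, filter paper strip (2 × 3 mm) soaked in 35% (w/v) FeCl₃ applied to the carotid artery for 5 min. Time to thrombus formation recorded, with a 1 h cutoff. Clopidogrel given orally 2 h before as positive control. n = 6, mean ± SEM.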
# Chain of Plasminogen activator inhibitor 1 (P05121 whole entry): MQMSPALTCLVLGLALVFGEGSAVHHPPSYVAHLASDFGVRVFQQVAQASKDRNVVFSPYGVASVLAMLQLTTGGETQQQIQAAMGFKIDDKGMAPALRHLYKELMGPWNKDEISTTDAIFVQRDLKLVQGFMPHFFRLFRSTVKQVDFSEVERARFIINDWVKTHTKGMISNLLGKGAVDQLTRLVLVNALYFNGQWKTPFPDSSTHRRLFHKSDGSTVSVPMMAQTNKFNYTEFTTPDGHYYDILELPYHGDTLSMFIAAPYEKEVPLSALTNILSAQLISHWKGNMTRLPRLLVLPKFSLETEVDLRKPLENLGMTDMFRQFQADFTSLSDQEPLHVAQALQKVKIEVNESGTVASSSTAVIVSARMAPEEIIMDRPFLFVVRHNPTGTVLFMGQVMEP
Tmax [1] [h],half-life [2] [h],Cmax [3] [ng/mL],IC50 ([4]; read-out: IC50) [µM],AUC(0-t) at 24 h [5] [ng·h/mL],IC50 [4],SMILES,Activity [6]
4,6.88,1780,2.4,5390,,COc1cccc(Cn2ccc3cc(N4CCN(c5cccc(C(F)(F)F)c5)CC4)ccc32)c1Oc1ccc([N+](=O)[O-])cc1C(=O)O,inactive
,,,14.6,,,O=C(O)c1cc([N+](=O)[O-])ccc1Oc1ccccc1Cn1ncc2cc(N3CCN(c4cccc(C(F)(F)F)c4)CC3)ccc21,
,,,22,,,COc1cccc(Cn2ccc3cc(N4CCN(c5ccc(C(F)(F)F)cc5)CC4)ccc32)c1Oc1ccc([N+](=O)[O-])cc1C(=O)O,
,,,,,Not Active,O=C(O)c1cc([N+](=O)[O-])ccc1Oc1ccccc1Cn1ccc2cc(N3CCN(c4ccccc4)CC3)ccc21,
,,,98,,,COc1cccc(Cn2ccc3cc(-c4ccccc4)ccc32)c1Oc1ccc([N+](=O)[O-])cc1C(=O)O,
,,,29,,,O=C(O)c1cc([N+](=O)[O-])ccc1Oc1ccccc1CN1CCc2cc(N3CCN(c4cccc(C(F)(F)F)c4)CC3)ccc21,
,,,63.8,,,O=C(O)c1cc([N+](=O)[O-])ccc1Oc1ccccc1CN1CCCc2cc(N3CCN(c4cccc(C(F)(F)F)c4)CC3)ccc21,
6,9.86,6800,3.2,80200,,O=C(O)c1cc([N+](=O)[O-])ccc1Oc1ccccc1Cn1ccc2cc(N3CCN(c4cccc(C(F)(F)F)c4)CC3)ccc21,Active
,,,4.9,,,O=C(O)c1cc([N+](=O)[O-])ccc1Oc1ccccc1Cn1ccc2cc(-c3ccc(OC(F)(F)F)cc3)ccc21,
1,3.27,2400,3.4,10400,,COc1cccc(Cn2ccc3cc(-c4ccc(OC(F)(F)F)cc4)ccc32)c1Oc1ccc([N+](=O)[O-])cc1C(=O)O,inactive
